# Assay results from ChEMBL document CHEMBL1150250, “New R/S-3,4-dihydro-2,2-dimethyl-6-halo-4-(phenylaminothiocarbonylamino)-2H-1-benzopyrans structurally related to (+/-)-cromakalim as tissue-selective pancreatic beta-cell K(ATP) channel openers” (Bioorg Med Chem, 2008).
# The source made the active and inactive calls. No cut-off for these calls is given here.
# Legend:
# [1] = Inhibition of glucose-induced insulin secretion in Wistar rat pancreatic beta islets assessed as residual insulin secretion at 10 uM relative to control; type: functional
# Aorta [2] = assay: Myorelaxant activity in potassium depolarized Wistar rat aorta rings assessed as relaxation of KCl-induced contraction; type: functional, tissue-based
# Outline: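 Thoracic aorta rings (3–4 mm) from adult fed Wistar rats were equilibrated for 60 min, then contracted with 30 mM KCl. Drug was added cumulatively up to maximal relaxation or 300 µM, and isometric tension was recorded. Relaxation was expressed as % of the KCl contraction. EC50 (50% inhibition of the KCl plateau) was derived from dose–response curves. Values are mean ± SEM (n).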
# Aorta [3] = assay: Ratio of IC50 for glucose-induced insulin secretion in Wistar rat pancreatic beta islets to EC50 for myorelaxant activity in Wistar rat aorta rings; type: functional
# Outline: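 Selectivity ratio: the estimated IC50 for inhibition of 16.7 mM glucose-induced insulin release from incubated islets, divided by the EC50 for relaxing 30 mM KCl-contracted rat aortic rings.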
# [4] = Inhibition of glucose-induced insulin secretion in Wistar rat pancreatic beta islets assessed as residual insulin secretion at 1 uM relative to control; type: functional
# [5] = Activation of KATP channel assessed as reduction of glucose-induced rise in cytosolic calcium concentration in Wistar rat pancreatic beta islets at 10 uM by calcium fluorimetry
# Outline: (§1)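 Dispersed rat islet cells were cultured for 72 h on coverslips, then loaded with fura-2 AM (2 µmol/L) for 1 h. Cells were perifused in bicarbonate salt medium with 2.8 mM glucose, gassed with O2/CO2. The rise in [Ca2+]i was evoked by 20 mM glucose or by 50 mM KCl, with NaCl lowered to keep osmolarity constant. Drug was 10 µM. Dual-excitation (340/380 nm, emission 510 nm) ratio F340/F380 was recorded in single cells, on different cell populations.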
# [6] = Inhibition of glucose-induced insulin secretion in Wistar rat pancreatic beta islets assessed as residual insulin secretion relative to control; type: functional
# Outline: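 Groups of 10 islets from adult fed Wistar rats were preincubated for 30 min at 37 °C in bicarbonate salt medium with 2.8 mM glucose and 0.5% albumin, gassed with O2/CO2. They were then incubated for 90 min in the same medium with 16.7 mM glucose plus drug. Insulin was measured by radioimmunoassay and expressed as % of drug-free 16.7 mM glucose control. Values are mean ± SEM (n).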
# [7] = Activation of KATP channel assessed as reduction of KCl-induced rise in calcium concentration in Wistar rat pancreatic beta islets at 10 uM by calcium fluorimetry; outline: as §1
# [8] = Activation of KATP channel assessed as increase in rate of [86Rb] fractional outflow in perfused Wistar rat pancreatic beta islets at 10 uM
# Outline: (§2)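 Islets from adult fed Wistar rats, in groups of 100, were loaded for 60 min at 37 °C in medium with 16.7 mM glucose plus either 86Rb (0.15–0.25 mmol/L) or 45Ca (0.02–0.04 mmol/L). They were washed three times and then perifused at 1.0 mL/min. Effluent was collected each minute from min 31 to 90. Outflow was expressed as fractional outflow rate (% of instantaneous islet content per min). Insulin in the effluent was measured by radioimmunoassay against a rat insulin standard.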
# [9] = Activation of KATP channel assessed as increase in rate of [86Rb] fractional outflow in perfused Wistar rat pancreatic beta islets in presence of glibenclamide at 10 uM; outline: as §2
# [10] = Activation of KATP channel assessed as insulin release in perfused Wistar rat pancreatic beta islets at 10 uM; outline: as §2
# [11] = Activation of KATP channel assessed as increase in rate of [45Ca] fractional outflow in perfused Wistar rat pancreatic beta islets at 10 uM; outline: as §2
# [12] = Activation of KATP channel assessed as increase in rate of [45Ca] fractional outflow in perfused Wistar rat pancreatic beta islets at 10 uM in absence of extracellular calcium; outline: as §2
SMILES,Activity [1],EC50 (Aorta [2]),further results
CC1(C)CC(NC(=S)Nc2ccccc2Cl)c2cc(Cl)ccc2O1 (centres undefined),68.2%,3.2 µM,
CC1=Nc2ccc(Cl)cc2S(=O)(=O)N1 [DIAZOXIDE],73.9%,,Ratio IC50/EC50 (Aorta [3]): 1.01; Activity [4]: 87.5%
CC1(C)CC(NC(=S)Nc2ccccc2Cl)c2cc(Br)ccc2O1 (centres undefined),57.5%,6.5 µM,
CC1(C)CC(NC(=S)Nc2ccccc2)c2cc(Br)ccc2O1 (centres undefined),32.8%,51.5 µM,
CC1(C)CC(NC(=S)Nc2ccccc2Cl)c2cc(F)ccc2O1 (centres undefined),81.3%,24.4 µM,
COc1ccc(NC(=S)NC2CC(C)(C)Oc3ccc(Br)cc32)cc1 (centres undefined),53.1%,> 10 µM,
CC1(C)CC(NC(=S)Nc2ccc(Cl)cc2)c2cc(Br)ccc2O1 (centres undefined),12.2%,> 10 µM,Activity [5]: Active; IC50 [6]: 2.26 µM; Activity [7]: inactive; Ratio IC50/EC50 (Aorta [3]): <0.22; Activity [4]: 75.7%; Activity [8]: Active; Activity [9]: inactive
COc1cccc(NC(=S)NC2CC(C)(C)Oc3ccc(F)cc32)c1 (centres undefined),52%,6.2 µM,
CC1(C)Oc2ccc(C#N)cc2C(N2CCCC2=O)C1O (racemic) [CROMAKALIM],94.4%,0.13 µM,IC50 [6]: > 100 µM; Ratio IC50/EC50 (Aorta [3]): >770; Activity [4]: 95.3%
CC1(C)CC(NC(=S)Nc2ccccc2)c2cc(Cl)ccc2O1 (centres undefined),46.6%,11.1 µM,
CC(C)NC1=NS(=O)(=O)c2cc(Cl)ccc2N1,4.9%,36.3 µM,IC50 [6]: 0.73 µM; Ratio IC50/EC50 (Aorta [3]): 0.02; Activity [4]: 36.2%
COc1ccc(NC(=S)NC2CC(C)(C)Oc3ccc(Cl)cc32)cc1 (centres undefined),50.4%,12.7 µM,
CC1(C)CC(NC(=S)Nc2ccc(Cl)cc2)c2cc(Cl)ccc2O1 (centres undefined),8.9%,> 10 µM,IC50 [6]: 2.75 µM; Ratio IC50/EC50 (Aorta [3]): <0.27; Activity [4]: 87.9%
Cc1ccccc1NC(=S)NC1CC(C)(C)Oc2ccc(F)cc21 (centres undefined),69.8%,11.1 µM,
Cc1ccc(NC(=S)NC2CC(C)(C)Oc3ccc(F)cc32)cc1 (centres undefined),60.2%,> 30 µM,
Cc1ccccc1NC(=S)NC1CC(C)(C)Oc2ccc(Cl)cc21 (centres undefined),69%,> 30 µM,
CC1(C)CC(NC(=S)Nc2cccc(Cl)c2)c2cc(F)ccc2O1 (centres undefined),18%,> 10 µM,IC50 [6]: 3.25 µM; Ratio IC50/EC50 (Aorta [3]): <0.32; Activity [4]: 90.2%

SMILES,Activity [1],EC50 (Aorta [2]),further results
CC1(C)CC(NC(=S)Nc2cccc(Cl)c2)c2cc(Br)ccc2O1 (centres undefined),23%,> 10 µM,IC50 [6]: 2.59 µM; Ratio IC50/EC50 (Aorta [3]): <0.25; Activity [4]: 74.6%
Cc1cccc(NC(=S)NC2CC(C)(C)Oc3ccc(F)cc32)c1 (centres undefined),53.1%,7.3 µM,
COc1ccc(NC(=S)NC2CC(C)(C)Oc3ccc(F)cc32)cc1 (centres undefined),73.8%,21.6 µM,
CC1(C)CC(NC(=S)Nc2ccccc2)c2cc(F)ccc2O1 (centres undefined),63.2%,7.6 µM,
CC1(C)CC(NC(=S)Nc2ccc(Cl)cc2)c2cc(F)ccc2O1 (centres undefined),10.5%,> 10 µM,Activity [5]: Active; IC50 [6]: 2.3 µM; Activity [10]: Active; Activity [7]: inactive; Ratio IC50/EC50 (Aorta [3]): <0.23; Activity [4]: 77.5%; Activity [11]: Active; Activity [8]: Active; Activity [9]: inactive; Activity [12]: inactive
Cc1cccc(NC(=S)NC2CC(C)(C)Oc3ccc(Cl)cc32)c1 (centres undefined),43%,137 µM,
COc1ccccc1NC(=S)NC1CC(C)(C)Oc2ccc(Cl)cc21 (centres undefined),76.8%,5.5 µM,
CC1(C)CC(NC(=S)Nc2cccc(Cl)c2)c2cc(Cl)ccc2O1 (centres undefined),16.2%,> 10 µM,IC50 [6]: 3.12 µM; Ratio IC50/EC50 (Aorta [3]): <0.31; Activity [4]: 89.5%
Cc1ccc(NC(=S)NC2CC(C)(C)Oc3ccc(Cl)cc32)cc1 (centres undefined),32.8%,> 30 µM,
COc1cccc(NC(=S)NC2CC(C)(C)Oc3ccc(Cl)cc32)c1 (centres undefined),34.3%,2.9 µM,
COc1ccccc1NC(=S)NC1CC(C)(C)Oc2ccc(Br)cc21 (centres undefined),65.1%,> 10 µM,
COc1ccccc1NC(=S)NC1CC(C)(C)Oc2ccc(F)cc21 (centres undefined),82.9%,> 10 µM,
Cc1cccc(NC(=S)NC2CC(C)(C)Oc3ccc(Br)cc32)c1 (centres undefined),37.2%,> 30 µM,
Cc1ccccc1NC(=S)NC1CC(C)(C)Oc2ccc(Br)cc21 (centres undefined),57%,> 30 µM,
COc1cccc(NC(=S)NC2CC(C)(C)Oc3ccc(Br)cc32)c1 (centres undefined),36.6%,> 10 µM,
CC(N/C(=N\C#N)Nc1ccncc1)C(C)(C)C (racemic) [PINACIDIL ANHYDROUS],,0.35 µM,IC50 [6]: > 100 µM
Cc1ccc(NC(=S)NC2CC(C)(C)Oc3ccc(Br)cc32)cc1 (centres undefined),52.2%,> 30 µM,
